T cruzi repl: blocks replication of Trypanosoma cruzi. T. cruzi beta-gal in NIH3T3, luminescence, 90 h. inhibition, % (test concentration not listed). 300,000 compounds, 1.4% hits. AID 1885;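 active means mean inhibition across valid replicates above about 55%, limit read from the data; inconclusive means mean below that limit but half or more replicates reach it; inactive means mean below it, under half of replicates reach it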;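 further: signal also drops with host cell toxicity which is not excluded here; 0% = plate median of DMSO wells and 100% = zero luminescence signal; higher percent means less beta-gal luminescence so fewer parasites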
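System – NIH/3T3 host cells with β-galactosidase reporter T. cruzi · Doses – single 50 nL compound addition per well in DMSO · Reagent – 5000 T. cruzi trypomastigotes/well · Medium – Low-serum DMEM with 2% FBS · Timing – ≥90 h infection period, 3 h prior cell attachment · Evaluation – parasite load inhibition, % · Technique – GalScreen luminescence, 60 min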
GPR7 antagonist: blocks human GPR7 receptor signaling. P48145. GPR7-expressing cells, fluorescence antagonist assay. inhibition, % at 4.4 µM. 290,000 compounds, 1.1% hits. AID 1861; in the data active means inhibition above about 16%, passing the limit was not always enough;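 further: cells stimulated with the agonist NPW; 0% = agonist with vehicle and 100% = vehicle without agonist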
Target sequence (P48145 whole entry, looked up): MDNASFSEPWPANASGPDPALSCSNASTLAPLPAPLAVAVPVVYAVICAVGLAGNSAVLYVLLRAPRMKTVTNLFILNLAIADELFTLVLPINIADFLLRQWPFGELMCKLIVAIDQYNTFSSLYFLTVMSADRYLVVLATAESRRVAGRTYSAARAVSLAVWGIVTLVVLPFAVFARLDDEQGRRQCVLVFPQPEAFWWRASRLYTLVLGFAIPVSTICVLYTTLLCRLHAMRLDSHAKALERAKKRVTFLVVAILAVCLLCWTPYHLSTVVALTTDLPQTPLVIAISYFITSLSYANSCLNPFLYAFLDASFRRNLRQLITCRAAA
HSF1 inh: HSF1 inhibition | NIH3T3-HGL HSE-luciferase, MG132-induced, luminescence 8 h; active compounds read low | 300,000 compounds, 0.77% hits | activity change, negative = inhibition, % at 7.5 µM (by protocol);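 active means more than half of replicate wells show activity change below -50%, luminescence cut by over half; inconclusive means some wells, but at most half, below -50%; inactive means no replicate well below -50%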;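 further: luciferase reports HSF-1 transcriptional activity via heat shock element; 0% = median of DMSO wells and -100% = zero luminescence signal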
697 NFkB inh: lowers PMA/ionomycin-induced NF-kB signal in 697 B cells; 697 B-cell NF-kB luciferase reporter, 16 h; inhibition, % at 4 µM; 330,000 compounds, 0.33% hits; AID 435022; in the data active means inhibition above about 35%
Jurkat NFkB inh: inhibitors of the PMA/ionomycin-induced NF-kB reporter in Jurkat cells. 330,000 compounds, 0.53% hits. inhibition, % at 4 µM. PMA/ionomycin-induced NF-kB luciferase reporter, luminescence. AID 435003; in the data active means inhibition above about 50%
HSF-1 act: increases HSF-1 driven luciferase reporter signal. 300,000 compounds, 1.7% hits. NIH3T3-HGL HSF-1 luciferase reporter, MG132, 8 h; 100% = twice DMSO control signal. activation, % at 9 µM;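 active means mean replicate activation of at least 50% with a set share of replicates each reaching 50%; inconclusive means only one of those two conditions met; inactive means mean below 50% and too few replicates reaching it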;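 further: 0% = median of the neutral control wells and 100% = twice that signal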
697 NFkB conf: inhibitors of the PMA/ionomycin-induced NF-kB reporter in 697 B cells, retest; shares compounds with 697 NFkB inh; 697 B-cell NF-kB luciferase, 16 h; inhibition, % at 4 µM; 2,000 compounds, 35% hits; AID 449746; in the data active means inhibition mostly above about 28%, no sharp cut-off; inactive means mostly below about 22%
The depositor's hits bear a star; i = inactive; ? = inconclusive; . = not tested or not shown. Rows were chosen to be rich in hits. Some 4.8% of all compounds tested hit in one or more screens of this group.

SMILES	T cruzi repl	GPR7 antagonist	HSF1 inh	697 NFkB inh	Jurkat NFkB inh	HSF-1 act	697 NFkB conf
CCc1nnc(NC(=O)C2CCCCN2S(=O)(=O)c2ccccc2)s1 (stereo not given)	-2	1	3	13	1	-6	.
CC(=O)c1c(C)[nH]c(C(=O)N2CCc3ccccc3C2)c1C	11	-9	4	42*	7	24	20
Cc1ccc2nc(NC(=O)CSCC(=O)OCC(=O)c3ccc(Br)cc3)sc2c1	-15	-3	-66*	64*	41	-73	54*
CCn1c(SCC(=O)Nc2ccc(-c3nc4ccc(C)cc4s3)cc2)nnc1-c1ccccc1	3	-4	16	-326	-76	36	-189
CCN(CC)C(=O)[C@H]1CC(CC(=O)NCCCn2ccnc2)C(=O)N2CCc3c([nH]c4ccccc34)[C@]12C (stereo not given in full)	.	.	.	9	12	.	.
CC(C)(C)c1ccc(-c2noc(CCC(=O)NCC3CCCO3)n2)cc1 (stereo not given)	9	-8	-15	96*	8	-12	88*
NC(=S)N=Nc1c(O)n(Cc2ccccc2)c2ccccc12	41	-6	-1	45*	10	0	39*
O=C(CCCN1C(=O)/C(=C/c2ccccc2Cl)SC1=S)NNC(=O)c1ccccc1Cl	-26	3	-38	69*	13	-45	65*
Oc1[nH]c2ccccc2c1N=Nc1nc(Nc2ccccc2)nc(N2CCOCC2)n1	48	-6	?	53*	-2	-46	52*
Cc1cc(C(=O)COC(=O)c2cccn2C)c(C)n1Cc1ccco1	15	-3	-18	-305	-133	-34	-240
CCOC(=O)C1=C(CCc2ccccc2)NC(=O)NC1c1ccc(C#N)cc1 (stereo not given)	0	.	9	15	-6	19	.
Nc1ccc(C(=O)OCc2csc(-c3ccccc3)n2)cc1[N+](=O)[O-]	18	-14	9	-11	-9	6	.
O=C(Nc1ccc(Cl)c(Cl)c1)Nc1ccccc1C(=O)O	-43	-13	27	i	-136	68*	i
CCOC(=O)c1cc(NC(=O)c2ccoc2C)cc(C(=O)OCC)c1	32	6	5	37*	10	0	19
Cc1[nH]c2ccccc2c1/C=N/Nc1nc(Nc2ccccc2)nc(N2CCOCC2)n1	51	-4	-3	49*	49	-12	55*
COc1cccc(CNC(=O)CCS(=O)(=O)c2ccc3c(c2)CC(C)N3C(=O)C2CC2)c1 (stereo not given)	0	-6	1	13	4	-6	.
Cc1cc(C(=O)NCC(=O)OCC(=O)NCC2CCCO2)ccc1[N+](=O)[O-] (stereo not given)	.	.	.	16	-5	.	.
COc1cccc(NC(=O)c2c(F)cccc2F)c1	.	.	.	39*	42	.	27
Cc1ccc(S(=O)(=O)Nc2ccc3c(c2)n(C)c(=O)n3C)cc1	-16	-21	0	47*	-10	24	29*
CCn1c(=O)cc(SCC(=O)N2CCN(C(=O)c3ccco3)CC2)c2ccccc21	11	-11	-2	53*	6	5	38*
O=[N+]([O-])c1ccc(/C=C/c2ccc3ccccc3n2)cc1	21	0	8	-259	-120	?	-362
Cn1cc(Br)c(-c2cccc(NC(=O)CCCC(=O)O)c2)n1	-20	-19	0	2	-8	-7	.
COC(=O)CSc1nnc(-c2ccc(S(=O)(=O)NCc3ccccc3Cl)cc2)o1	-4	14	-1	11	3	16	.
Cc1cc(C)c2nc(NC(=O)C3CSC4(C)CCC(=O)N34)sc2c1 (stereo not given)	.	.	.	47*	-7	.	45*
Cc1ccc(NC(=O)Nc2cccc3ccccc23)cc1	-8	2	4	-36	-33	13	.
SMILES	T cruzi repl	GPR7 antagonist	HSF1 inh	697 NFkB inh	Jurkat NFkB inh	HSF-1 act	697 NFkB conf
CCOC(=O)N1CCC(N2CCN(S(=O)(=O)c3ccc([N+](=O)[O-])cc3)CC2)CC1	14	-1	5	35*	6	16	-10
Nc1ccc(C(=O)OCc2nc3cc4ccccc4cc3[nH]2)cc1	11	4	-4	i	-42	12	-381
Cc1ccccc1Cn1cc(NC(=O)c2cc(-c3ccco3)on2)cn1	10	1	1	38*	-26	19	10
Cc1ccc(OCC(=O)N(C)CC(=O)Nc2ccccc2Cl)c([N+](=O)[O-])n1	.	.	.	4	-4	.	.
CC(C(=O)NCc1cccs1)N1CCN(S(=O)(=O)c2ccc3c(c2)OCCCO3)CC1 (stereo not given)	.	.	.	5	8	.	.
COc1cccc(CNC2CCCCCCC2)c1OC	-9	-1	-3	-4	-14	3	.
O=C(c1cccc(S(=O)(=O)N2CCOCC2)c1)N1CCCC1	-12	-9	2	36*	6	4	8
COc1ccc(C(=O)Nc2cccnc2Sc2ccc(Cl)cc2)cc1	-19	-12	21	-7	-13	46	.
COc1ccc(C2C3=C(CCCC3=O)Nc3nc(-c4cc(OC)c(OC)c(OC)c4)nn32)cc1OC (stereo not given)	14	2	1	38*	-2	7	9
CCOC(=O)c1cc2occc2n1Cc1c(F)cccc1Cl	9	-9	6	-1	-9	-5	.
COC(=O)c1ccccc1S(=O)(=O)N1CCC(C(=O)NC2CCCCC2C)CC1 (stereo not given)	.	.	.	12	-1	.	.
Cn1c(=O)n(C)c2cc(NS(=O)(=O)c3ccccc3)ccc21	-11	-12	5	36*	-2	18	32*
CCOc1ccc(/C=C2\SC(=S)N(CCC(=O)Nc3ccc(C(=O)O)cc3)C2=O)cc1	4	-19	4	81*	-3	11	77*
Cc1ccc2[nH]c(O)c(N=O)c2c1	-6	1	9	28	12	6	.
COc1ccc(N2CC(C(=O)N[C@@H](C)C(=O)NC3CCCCC3)CC2=O)cc1 (stereo not given in full)	-3	-4	-2	-7	7	5	.
CCOC(=O)C1=C(N)n2c(s/c(=C\c3cccnc3)c2=O)=C(C(=O)OC)C1c1cccnc1 (stereo not given)	-19	-8	-4	37*	10	-7	6
CCN(Cc1ccccc1)S(=O)(=O)c1cn(C)cn1	-16	3	-34	-53	-24	-49	.
O=C1N/C(=C\c2nc3ccccc3s2)c2ccccc21	-19	-4	-6	-322	-107	12	-453
O=C(N/N=C/c1cn(-c2ccccc2)nc1-c1cc2ccccc2o1)c1c[nH]c2ccccc12	37	-8	6	-162	-106	25	.
COc1ccc(-c2nc(-c3ccc(C(=O)O)cc3)no2)cc1	-20	.	10	-315	-17	26	-353
Cn1c(-c2ncc(F)cc2F)cc2onc(-c3c(F)cccc3Cl)c2c1=O	.	.	.	-99	0	.	.
Cc1ccc2nc(NC(=O)c3ccco3)sc2c1	-2	-2	-10	-250	-52	-12	-271
CC(C)c1ccc(OCc2ccc(C(=O)N3CCCC3)o2)cc1	10	-1	28	-86	-36	48	.

High-throughput results as filed in PubChem.
